Measurements pooled from the literature.
Each line is one published result; the experiments were not run side by side.
Effect on: cell growth or viability

| SMILES | cell line | method | tested at | time | endpoint | value |
| --- | --- | --- | --- | --- | --- | --- |
| C[C@@H]1CC[C@@H]([C@](O)(CNCc2cccc3ccccc23)COCc2ccccc2)[C@H](OCc2ccccc2)C1 | MDA-MB-231 | MTT | 10 µM | 72 h | inhibition | 96.8% |
| CCc1c(C)c2ccc(OCC(=O)NNC(=S)Nc3ccccc3)c(C)c2oc1=O | MDA-MB-231 | MTT | 125 µg/mL | – | viability | 8.46% |
| C[C@@H]1CC[C@@H]([C@](O)(CNCc2ccc(F)cc2)COCc2ccc(F)cc2)[C@H](OCc2ccc(F)cc2)C1 | MDA-MB-231 | MTT | 10 µM | 72 h | inhibition | 88.9% |
| CCC[C@H]1NC(=O)[C@H](Cc2cc(Cl)ccc2-c2cnn(C)c2)N(C)C(=O)[C@H](CC(C)C)NC(=O)[C@@H](N(C)C(=O)[C@H](CCCCN2CCOCC2)NC(=O)[C@@H](c2cccnc2)C2CCCCC2)CCCCNC1=O | NCI-H526 | MTT | – | 5 days | GI50 | 3400 nM |
| Cc1c(C(=O)O)ccc2c3n(nc12)[C@@H]1[C@H](C3)N(CC2CC2)[C@@]2(C(=O)Nc3cc(Cl)ccc32)[C@H]1c1cccc(Cl)c1F | hTERT-RPE1 | – | – | – | IC50 | 16 nM |
| C[C@H](NC(=O)[C@H](CC(=O)NCC(C)(C)C)NC(=O)C(=O)c1c[nH]c2ccccc12)C(=O)NCc1ccc(F)cc1F | A-375 | resazurin | – | 48 h | IC50 | 8870 nM |
| COc1ccc(COC[C@@](O)(CNCc2ccccc2)[C@@H]2CC[C@@H](C)C[C@H]2OCc2ccc(OC)cc2)cc1 | MDA-MB-231 | MTT | 10 µM | 72 h | inhibition | 99.5% |
| CC(=NNC(=O)COc1ccc2c(C)c(Cc3ccccc3)c(=O)oc2c1C)c1ccc(Br)cc1 | MDA-MB-231 | MTT | 125 µg/mL | – | viability | 29% |
| C[C@@H]1CC[C@@H]([C@](O)(CNCc2ccccc2)COCc2ccccc2)[C@H](OCc2ccccc2)C1 | MDA-MB-231 | MTT | 10 µM | 72 h | inhibition | 97.8% |
| C=CCOc1ccc2c(C)c(CC)c(=O)oc2c1C | MDA-MB-231 | MTT | 250 µg/mL | – | viability | 20.2% |
| C=CC(=O)NC1CCN(c2ncc3ncnc(Nc4ccc(Oc5ccc6c(c5)ncn6C)c(C)c4)c3n2)CC1 | LCLC-103H | – | – | – | EC50 | 2.82 nM |
| CCOc1ccc2c(C)c(CC)c(=O)oc2c1C | MDA-MB-231 | MTT | 31.25 µg/mL | – | viability | 100% |
| C[C@@H]1CC[C@@H]([C@](C)(O)CNCc2cccc3ccccc23)[C@H](OCc2ccccc2)C1 | MDA-MB-231 | MTT | 30 µM | 72 h | inhibition | 61% |
| Cc1c(Cc2ccccc2)c(=O)oc2c(C)c(OCC(=O)NN=Cc3ccc([N+](=O)[O-])cc3)ccc12 | MDA-MB-231 | MTT | 31.25 µg/mL | – | viability | 37.2% |
| CCCN1C(=O)[C@H](CC(C)C)NC(=O)[C@@H](N(C)C(=O)[C@H](CC2CCC2)NC(=O)[C@@H]2C[C@@H](F)CN2C(=O)[C@@](C)(O)C(F)(F)F)CCCCNC(=O)C2(CC2)NC(=O)[C@@H]1Cc1cc(Cl)ccc1Cl | NCI-H526 | MTT | – | 5 days | GI50 | 41 nM |
